In the RNAGym collection of RNA variant scans (doi:10.1126/science.aae0568):
This sample holds only a part of the variants without activity.

B1: tRNA (parent)
chain: GUUCCGUUGGCGUAAUGGUAACGCGUCUCCCUCCUAAGGAGAAGACUGCGGGUUCGAGUCCCGUACGGAACG

Variants of: B1
Assay: yeast fitness relative to wild type (ratio to wild type); higher = fitter; tRNA-Arg(CCU), competitive growth, 37 C, YPD
Summary of the method: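 The tRNA-Arg(CCU) gene variants were made by chemical synthesis with a 3% per-site mutation rate at 69 sites and inserted at the native genomic locus of Saccharomyces cerevisiae. After pooling, the strains were competed in YPD at 37°C for 24 hours in six parallel replicates. Gene amplicons from the start population and each end population were read by 100-nucleotide paired-end sequencing, and Darwinian fitness relative to wild type was taken from genotype frequency changes. Genotypes needed ≥ 100 starting reads, and estimates < 0.5 were set to 0.5.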

Row | Variant | yeast fitness
1 | U13C A15C C46G A69C | ≤ 0.5
2 | C11U A21U G41C | 0.603
3 | C4U U28A A57C C61A | ≤ 0.5
4 | G17A C49G | 0.761
5 | G25A A43C U59C | 0.71
6 | U3G A20C A21G C61A | ≤ 0.5
7 | C33U A36C A40U | 0.609
8 | C4A G17A C27G G63A | ≤ 0.5
9 | U2C U13A | 0.805
10 | C4U C11G C29U | ≤ 0.5
11 | C5G G58C A69C | 0.794
12 | G38A A69C | 0.847
13 | C5U U13G C33A A37C | 0.555
14 | A21C A36U G48A | ≤ 0.5
15 | C11G C24U A45C C55U | ≤ 0.5
16 | G9A C31U C60U A65G | ≤ 0.5
17 | C49G A57C A70G | 0.552
18 | U7G C62U | 0.893
19 | C34A A65G | 0.69
20 | A14G U26C A37G C61U G68A | ≤ 0.5
21 | U8C G10C G23C C29G G51A | 0.72

Row | Variant | yeast fitness
22 | U26A U28A C31U G63C | ≤ 0.5
23 | A21U U32C A45U G67C | ≤ 0.5
24 | A14U U16G U19A A42G | 0.512
25 | U19C G25C G51C C60U A69U | ≤ 0.5
26 | G18A C24U G56A | 0.674
27 | C5U G10A U13A A15G G50C A57G | ≤ 0.5
28 | C11U A45G G52A | 0.63
29 | C4A C33G U47A | 0.625
30 | U16A C55A A69C | ≤ 0.5
31 | U2G C11G A20U C24G G51A C60G G68C | ≤ 0.5
32 | G6C C24G C34U U53C C55G C62A A70U | ≤ 0.5
33 | C4A U8A G12C U19C C30U | ≤ 0.5
34 | U8A A20C U35A G38C | ≤ 0.5
35 | A43U C61A | 0.764
36 | A20C C27A G52A | ≤ 0.5
37 | C5A U7C G48C | ≤ 0.5
38 | U19C A20C C24A G56A | ≤ 0.5
39 | U16C G52C A70G | ≤ 0.5
40 | A40U A57U | 0.837
41 | G12A A15G A69C | 0.707
42 | C22U A45G | 0.747

Row | Variant | yeast fitness
43 | C11U U16C G23A A36C | ≤ 0.5
44 | C11G C31U | 0.632
45 | C5A G23C C62U A69U | ≤ 0.5
46 | C24U C49G G63A A69C | ≤ 0.5
47 | U2A A21G | 1.04
48 | C11A C30U C49A A69U | ≤ 0.5
49 | A20U C31A G52A C66U | 0.527
50 | U13A A14C A21C G25A C61A | ≤ 0.5
51 | G17C C22G C24A C62A A70C | 0.57
52 | U3G G63A | 0.849
53 | U16A U28C U47C | 0.79
54 | A14U A45C U47C C55U A65C A69C | ≤ 0.5
55 | U2G C27G C33U | 0.644
56 | C5A G39C | 0.673
57 | C5G C33A G41C U54C | ≤ 0.5
58 | U3C C31A | 0.845
59 | U13G G17C C31U | ≤ 0.5
60 | C27U A40G G44A C62U | ≤ 0.5
61 | G38A A43U G56A | 0.596
62 | G18A C31A A43G G50A A57U | 0.572
63 | C5A C29G C61A | ≤ 0.5

Row | Variant | yeast fitness
64 | C5G U8A G41C G63A | ≤ 0.5
65 | C27U A43G C46G A69C | ≤ 0.5
66 | C24U C30U A57C | ≤ 0.5
67 | U7A G10A G41U C49U | 0.615
68 | A20U A70G | 0.918
69 | A14G G23U G58A | ≤ 0.5
70 | C30G A42U | 0.666
71 | U16G C34G A37C | 0.706
72 | A36G A37U C55G | 0.69
73 | U2G C11G C49A C60U G68C | ≤ 0.5
74 | C5A U19G A43U | 0.656
75 | U28A C31G G48A G51C C55G | 0.523
76 | U28C G67U | 0.914
77 | G6C A42C A43U | ≤ 0.5
78 | U2C A14G C29A C33G | 0.565
79 | U19C C33A A36C C55U | ≤ 0.5
80 | C34U A43G C61A | ≤ 0.5
81 | C11A C46G A65G | ≤ 0.5
82 | A36C U47A G48C A57C A65U | ≤ 0.5
83 | A14G C24A | 0.666
